Assays:
Rattus norvegicus [1] = test: Antihypertensive activity in spontaneously hypertensive rats (SHR) measured by percentage fall in arterial pressure (AP) at 25 mg/kg administered intraperitoneally at 3 h; assay type: functional, Artery; conditions: route intraperitoneal
Summary of the method: (§1)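 Unanesthetized Okamoto-strain SHR, male and female, 8 weeks old, 300–350 g, systolic pressure ≥190 mmHg, heart rate 400–650 beats/min; five animals per dose. Given ip at 2.5 mL/kg, dissolved or suspended in normal saline or saline with 0.2% (carboxymethyl)cellulose and 1.0% Tween 80. Tail AP and CR recorded by mechanical transduction at set times; reported as percentage fall from control.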

Rattus norvegicus [2] = test: Antihypertensive activity in spontaneously hypertensive rats (SHR) measured by percentage fall in cardiac rhythm (CR) at 5 mg/kg administered intraperitoneally at 3 h; assay type: functional, Heart; conditions: route intraperitoneal
Summary of the method: (§2)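 Conscious SHR (Okamoto strain), 8 weeks old, male and female, 300–350 g, systolic BP ≥190 mmHg, CR 400–650 beats/min. Given ip or po at 2.5 mL/kg in normal saline or saline with 0.2% (carboxymethyl)cellulose and 1.0% Tween 80. Tail AP and CR recorded by mechanical transduction at 1, 3, 5 and 24 h, five animals per dose. Effect expressed as % fall versus control.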

Rattus norvegicus [3] = test: Antihypertensive activity in spontaneously hypertensive rats (SHR) measured by percentage fall in cardiac rhythm (CR) at 25 mg/kg administered intraperitoneally at 24 h; assay type: functional, Heart; conditions: route intraperitoneal; summary of the method: as §1
Rattus norvegicus [4] = test: Antihypertensive activity in spontaneously hypertensive rats (SHR) measured by percentage fall in cardiac rhythm (CR) at 25 mg/kg administered perorally at 3 h; assay type: functional, Heart; conditions: route oral; summary of the method: as §2
Rattus norvegicus [5] = test: Antihypertensive activity in spontaneously hypertensive rats (SHR) measured by percentage fall in cardiac rhythm (CR) at 1 mg/kg administered intraperitoneally at 24 h; assay type: functional, Heart; conditions: route intraperitoneal; summary of the method: as §1
Rattus norvegicus [6] = test: Antihypertensive activity in spontaneously hypertensive rats (SHR) measured by percentage fall in arterial pressure (AP) at 5 mg/kg administered intraperitoneally at 24 h; assay type: functional, Artery; conditions: route intraperitoneal; summary of the method: as §1
Rattus norvegicus [7] = test: Antihypertensive activity in spontaneously hypertensive rats (SHR) measured by percentage fall in cardiac rhythm (CR) at 1 mg/kg administered intraperitoneally at 5 h; assay type: functional, Heart; conditions: route intraperitoneal; summary of the method: as §1
Rattus norvegicus [8] = test: Antihypertensive activity in spontaneously hypertensive rats (SHR) measured by percentage fall in arterial pressure (AP) at 25 mg/kg administered intraperitoneally at 5 h; assay type: functional, Artery; conditions: route intraperitoneal; summary of the method: as §1
Rattus norvegicus [9] = test: Antihypertensive activity in spontaneously hypertensive rats (SHR) measured by percentage fall in arterial pressure (AP) at 5 mg/kg administered intraperitoneally at 3 h; assay type: functional, Artery; conditions: route intraperitoneal; summary of the method: as §1
Rattus norvegicus [10] = test: Antihypertensive activity in spontaneously hypertensive rats (SHR) measured by percentage fall in arterial pressure (AP) at 5 mg/kg administered intraperitoneally at 5 h; assay type: functional, Artery; conditions: route intraperitoneal; summary of the method: as §1
Rattus norvegicus [11] = test: Antihypertensive activity in spontaneously hypertensive rats (SHR) measured by percentage fall in cardiac rhythm (CR) at 1 mg/kg administered intraperitoneally at 3 h; assay type: functional, Heart; conditions: route intraperitoneal; summary of the method: as §1
Rattus norvegicus [12] = test: Antihypertensive activity in spontaneously hypertensive rats (SHR) measured by percentage fall in arterial pressure (AP) at 25 mg/kg administered perorally at 3 h; assay type: functional, Artery; conditions: route oral
Summary of the method: (§3)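 Oral dosing at 2.5 mL/kg to unanesthetized male and female Okamoto-strain SHR (8 weeks old, 300–350 g, systolic pressure ≥190 mmHg, heart rate 400–650 beats/min), five per dose. Vehicle was normal saline or saline with 0.2% (carboxymethyl)cellulose and 1.0% Tween 80. AP measured on the tail by mechanical transduction at set times; expressed as percentage fall from control.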

Rattus norvegicus [13] = test: Antihypertensive activity in spontaneously hypertensive rats (SHR) measured by percentage fall in arterial pressure (AP) at 25 mg/kg administered perorally at 24 h; assay type: functional, Artery; conditions: route oral; summary of the method: as §3
Rattus norvegicus [14] = test: Antihypertensive activity in spontaneously hypertensive rats (SHR) measured by percentage fall in cardiac rhythm (CR) at 25 mg/kg administered intraperitoneally at 3 h; assay type: functional, Heart; conditions: route intraperitoneal; summary of the method: as §1
Rattus norvegicus [15] = test: Antihypertensive activity in spontaneously hypertensive rats (SHR) measured by percentage fall in arterial pressure (AP) at 25 mg/kg administered intraperitoneally at 24 h; assay type: functional, Artery; conditions: route intraperitoneal; summary of the method: as §1
Rattus norvegicus [16] = test: Antihypertensive activity in spontaneously hypertensive rats (SHR) measured by percentage fall in cardiac rhythm (CR) at 25 mg/kg administered intraperitoneally at 5 h; assay type: functional, Heart; conditions: route intraperitoneal; summary of the method: as §2
Rattus norvegicus [17] = test: Antihypertensive activity in spontaneously hypertensive rats (SHR) measured by percentage fall in arterial pressure (AP) at 25 mg/kg administered perorally at 5 h; assay type: functional, Artery; conditions: route oral; summary of the method: as §3
Rattus norvegicus [18] = test: Antihypertensive activity in spontaneously hypertensive rats (SHR) measured by percentage fall in cardiac rhythm (CR) at 25 mg/kg administered intraperitoneally at 24 h;No significance; assay type: functional, organism-based; design: dose 25 mg/kg; conditions: Heart; summary of the method: as §1
Rattus norvegicus [19] = test: Antihypertensive activity in spontaneously hypertensive rats (SHR) measured by percentage fall in arterial pressure (AP) at 25 mg/kg administered intraperitoneally at 24 h;No significance; assay type: functional, organism-based; design: dose 25 mg/kg; conditions: Artery; summary of the method: as §1
Rattus norvegicus [20] = test: Antihypertensive activity in spontaneously hypertensive rats (SHR) measured by percentage fall in cardiac rhythm (CR) at 25 mg/kg administered intraperitoneally at 1 h; assay type: functional, Heart; conditions: route intraperitoneal; summary of the method: as §1
Rattus norvegicus [21] = test: Antihypertensive activity in spontaneously hypertensive rats (SHR) measured by percentage fall in arterial pressure (AP) at 25 mg/kg administered intraperitoneally at 1 h; assay type: functional, Artery; conditions: route intraperitoneal; summary of the method: as §1
Rattus norvegicus [22] = test: Antihypertensive activity in spontaneously hypertensive rats (SHR) measured by percentage fall in cardiac rhythm (CR) at 25 mg/kg administered intraperitoneally at 5 h;No significance; assay type: functional, organism-based; design: dose 25 mg/kg; conditions: Heart; summary of the method: as §2
Rattus norvegicus [23] = test: Antihypertensive activity in spontaneously hypertensive rats (SHR) measured by percentage fall in arterial pressure (AP) at 25 mg/kg administered intraperitoneally at 3 h;No significance; assay type: functional, organism-based; design: dose 25 mg/kg; conditions: Artery; summary of the method: as §1
Rattus norvegicus [24] = test: Antihypertensive activity in spontaneously hypertensive rats (SHR) measured by percentage fall in cardiac rhythm (CR) at 25 mg/kg administered intraperitoneally at 3 h;No significance; assay type: functional, organism-based; design: dose 25 mg/kg; conditions: Heart; summary of the method: as §2
Homo sapiens [25] = species on record: Homo sapiens; test: In vitro inhibition of platelet aggregation induced by ADP-II (PRP incubated for 60 minutes at 37 degree C) at 10e-5 M; assay type: functional; conditions: 1 h
Summary of the method: (§4)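 Human venous blood anticoagulated with 3.8% sodium citrate (1:9). PRP from centrifugation at 800 rpm for 10 min at room temperature. Count adjusted with PPP to […]. Compound in saline with 10% ethylene glycol is added to PRP and incubated at 37 °C before the agonist. Agonists: ADP 2×10^-5 M, AA 0.6 mM, PGH2 2.8 μM, adrenaline 0.6 μM. Born absorbance aggregometry; n = 5.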

Homo sapiens [26] = species on record: Homo sapiens; test: In vitro inhibition of platelet aggregation induced by ADP-II (PRP incubated for 5 minutes at 37 degree C) at 10e-5 M; assay type: functional; summary of the method: as §4
Rattus norvegicus [27] = test: Antihypertensive activity in spontaneously hypertensive rats (SHR) measured by percentage fall in arterial pressure (AP) at 25 mg/kg administered intraperitoneally at 5 h;No significance; assay type: functional, organism-based; design: dose 25 mg/kg; conditions: Artery; summary of the method: as §1
Rattus norvegicus [28] = test: Antihypertensive activity in spontaneously hypertensive rats (SHR) measured by percentage fall in cardiac rhythm (CR) at 25 mg/kg administered intraperitoneally at 1 h;No significance; assay type: functional, organism-based; design: dose 25 mg/kg; conditions: Heart; summary of the method: as §1
Homo sapiens [29] = species on record: Homo sapiens; test: In vitro inhibition of platelet aggregation induced by AA (PRP incubated for 60 minutes at 37 degree C) at 10e-5 M; No significance; assay type: functional; summary of the method: as §4
Homo sapiens [30] = species on record: Homo sapiens; test: In vitro inhibition of platelet aggregation induced by […] (PRP incubated for 5 minutes at 37 degree C) at 10e-5 M; No significance; assay type: functional
Homo sapiens [31] = species on record: Homo sapiens; test: In vitro inhibition of platelet aggregation induced by ADP-II (PRP incubated for 5 minutes at 37 degree C) at 10e-5 M; No significance; assay type: functional; summary of the method: as §4
Rattus norvegicus [32] = test: Antihypertensive activity in spontaneously hypertensive rats (SHR) measured by percentage fall in arterial pressure (AP) at 25 mg/kg administered intraperitoneally at 1 h;No significance; assay type: functional, organism-based; design: dose 25 mg/kg; conditions: Artery; summary of the method: as §1

Structure (SMILES)	Decrease in AP (Rattus norvegicus [1])	Decrease in AP (Rattus norvegicus [8])	Decrease in CR (Rattus norvegicus [14])	Decrease in AP (Rattus norvegicus [15])	Decrease in CR (Rattus norvegicus [16])	Decrease in CR (Rattus norvegicus [18])	Decrease in AP (Rattus norvegicus [21])	further results
NNc1[nH]ncc2c3cc(OCc4ccccc4)ccc3nc1-2	12%	13%	15%	7%	20%			Decrease in CR (Rattus norvegicus [2]): 16%; Decrease in CR (Rattus norvegicus [3]): 7%; Decrease in CR (Rattus norvegicus [4]): 21%; Decrease in CR (Rattus norvegicus [5]): 9%; Decrease in AP (Rattus norvegicus [6]): 7%; Decrease in CR (Rattus norvegicus [7]): 6%; Decrease in AP (Rattus norvegicus [9]): 5%; Decrease in AP (Rattus norvegicus [10]): 13%; Decrease in CR (Rattus norvegicus [11]): 8%; Decrease in AP (Rattus norvegicus [12]): 6%; Decrease in AP (Rattus norvegicus [13]): 5%; Decrease in AP (Rattus norvegicus [17]): 10%
COc1ccc2[nH]c3c(cnn4c(C)nnc34)c2c1	10%	8%	-5%		7%	No significant values		Decrease in AP (Rattus norvegicus [19]): No significant values
NNc1[nH]ncc2c3cc(OCc4ccccc4)ccc3nc1-2.O=S(=O)(O)O	32%	26%	7%		8%		21%	Decrease in CR (Rattus norvegicus [20]): 9%
COc1ccc2[nH]c3c(cnn4cnnc34)c2c1		11%	10%			No significant values		Decrease in CR (Rattus norvegicus [22]): No significant values; Decrease in AP (Rattus norvegicus [19]): No significant values; Decrease in AP (Rattus norvegicus [23]): No significant values
COc1ccc2[nH]c3c(cnn4nnnc34)c2c1	12%	8%		6%		No significant values		Decrease in CR (Rattus norvegicus [22]): No significant values; Decrease in CR (Rattus norvegicus [24]): No significant values
COc1ccc2c(c1)cc1c(NN)nncn12 [listing 1 of 2 here]								inhibition at 10 µM (Homo sapiens [25]): 100%; inhibition at 10 µM (Homo sapiens [26]): 100%
COc1ccc2[nH]c3c(NN)nncc3c2c1	32%	30%	-8%	5%	-10%		17%	Decrease in CR (Rattus norvegicus [20]): -8%
Cl.NNc1[nH]ncc2c3cc(OCc4ccccc4)ccc3nc1-2	33%	28%	-13%	9%	-15%		18%	Decrease in CR (Rattus norvegicus [20]): -7%; Decrease in CR (Rattus norvegicus [3]): -16%
COc1ccc2[nH]c3c(NN=C(C)C)nncc3c2c1	13%	14%	-11%	7%	-8%			Decrease in CR (Rattus norvegicus [3]): -10%
CCOc1ccc2[nH]c3c(S)nncc3c2c1	5%					No significant values	10%	Decrease in AP (Rattus norvegicus [27]): No significant values; Decrease in CR (Rattus norvegicus [22]): No significant values; Decrease in AP (Rattus norvegicus [19]): No significant values; Decrease in CR (Rattus norvegicus [28]): No significant values; Decrease in CR (Rattus norvegicus [24]): No significant values
COc1ccc2[nH]c3c(N/N=C\c4ccccc4)nncc3c2c1	6%	8%	-20%					Decrease in CR (Rattus norvegicus [3]): -13%
COc1ccc2c(c1)cc1c(O)nncn12								inhibition at 10 µM (Homo sapiens [25]): 100%; inhibition (Homo sapiens [29]): No significant values; inhibition (Homo sapiens [30]): No significant values; inhibition (Homo sapiens [31]): No significant values
COc1ccc2c(c1)cc1c(NN)nncn12.Cl							9%	
COc1ccc2c(c1)cc1c(S)nncn12								inhibition at 10 µM (Homo sapiens [25]): 100%; inhibition (Homo sapiens [29]): No significant values; inhibition (Homo sapiens [30]): No significant values; inhibition (Homo sapiens [31]): No significant values
COc1ccc2c(c1)cc1c(NN)nncn12 [listing 2 of 2 here]						No significant values		Decrease in AP (Rattus norvegicus [27]): No significant values; Decrease in CR (Rattus norvegicus [22]): No significant values; Decrease in AP (Rattus norvegicus [19]): No significant values; Decrease in CR (Rattus norvegicus [28]): No significant values; inhibition (Homo sapiens [29]): No significant values; Decrease in CR (Rattus norvegicus [24]): No significant values; inhibition (Homo sapiens [30]): No significant values; Decrease in AP (Rattus norvegicus [32]): No significant values; Decrease in AP (Rattus norvegicus [23]): No significant values
CCOc1ccc2[nH]c3c(NN)nncc3c2c1	28%	24%	-11%	5%	-9%		29%	Decrease in CR (Rattus norvegicus [20]): -20%

— ChEMBL document CHEMBL1123757, “Selective thromboxane synthetase inhibitors and antihypertensive agents. New derivatives of 4-hydrazino-5H-pyridazino[4,5-b]indole, 4-hydrazinopyridazino[4,5-a]indole, and related compounds” (J Med Chem, 1987)
